# From ChEMBL document CHEMBL3813686, “Biologically Active Acetylenic Amino Alcohol and N-Hydroxylated 1,2,3,4-Tetrahydro-β-carboline Constituents of the New Zealand Ascidian Pseudodistoma opacum” (J Nat Prod, 2016)
# pIC50: −log10 of the molar value. The source made the active and inactive calls. The calls are words filed in the database; no cut-off is given here.
# What was measured:
# [1] = tested on: Mycobacterium tuberculosis; test: Bactericidal activity against Mycobacterium tuberculosis BSG001 incubated overnight by microbroth-dilution method; format: functional
# How it was run: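 Broth microdilution on luciferase-tagged M. tuberculosis H37Rv in 7H9 medium without Tween or kanamycin, using DMSO-dissolved compounds at 64–1 μg/mL (doubling) and incubating overnight at 37 °C. 5 μL from the MIC wells went into 195 μL fresh medium and was incubated overnight at 37 °C. Dilutions were also plated. MBC was taken as at least a 3-log drop from the initial inoculum.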
# [2] = tested on: Mycobacterium tuberculosis; test: Antibacterial activity against Mycobacterium tuberculosis BSG001 incubated overnight by microbroth-dilution method; format: functional
# How it was run: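 M. tuberculosis H37Rv carrying a bacterial luciferase vector, grown 2 weeks at 37 °C (100 rpm) in Middlebrook 7H9 with ADC and glycerol. Assay medium was 7H9 without Tween or kanamycin. Compounds in DMSO were tested in doubling dilutions from 64 to 1 μg/mL, with untreated and DMSO controls, incubated overnight at 37 °C. Triplicate wells per concentration; three separate experiments.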
# Staphylococcus aureus [3] = test: Antibacterial activity against Staphylococcus aureus XEN36 incubated overnight by microbroth-dilution method; format: functional
# How it was run: (§1)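 Mueller Hinton broth cultures were grown overnight at 37 °C with shaking at 200 rpm. Inoculum was adjusted to approximately 5 × 10^5 cfu/mL final, confirmed by retrospective plating. Compounds were dissolved in DMSO and tested in doubling dilutions, with untreated and DMSO controls. Plates were incubated overnight at 37 °C. Each concentration was run in triplicate on three separate occasions.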
# Staphylococcus aureus [4] = test: Bactericidal activity against Staphylococcus aureus XEN36 incubated overnight by microbroth-dilution method; format: functional
# How it was run: (§2)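 Broth from the MIC wells (standard microbroth dilution, ~5 × 10^5 cfu/mL in Mueller Hinton broth) was transferred into fresh medium and incubated overnight at 37 °C, then scored for growth. Cell dilutions were also plated. MBC was taken as a reduction of at least 3 logs from the initial inoculum.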
# Escherichia coli [5] = test: Antibacterial activity against Escherichia coli ATCC 25922 incubated overnight by microbroth-dilution method; format: functional; how it was run: as §1
# Escherichia coli [6] = test: Bactericidal activity against Escherichia coli ATCC 25922 incubated overnight by microbroth-dilution method; format: functional; how it was run: as §2
# Escherichia coli [7] = test: Antibacterial activity against Escherichia coli after 24 hrs by broth macrodilution method; format: functional
# Plasmodium falciparum = test: Antiplasmodial activity against chloroquine-resistant Plasmodium falciparum FcB1/Columbia infected in erythrocytes assessed as inhibition of parasite growth after 48 hrs by 3H-hypoxanthine incorporation assay; format: functional, organism-based
# [8] = tested on: Mycobacterium tuberculosis; test: Antibacterial activity against Mycobacterium tuberculosis H37Ra after 7 days by resazurin dye based fluorescence assay; format: functional; settings: 168 h
# Staphylococcus aureus [9] = test: Antibacterial activity against Staphylococcus aureus ATCC 25923 after 16 hrs by resazurin dye based fluorescence assay; format: functional; settings: ATCC 25923, 16 h
# Escherichia coli [10] = test: Antibacterial activity against Escherichia coli ATCC 25922 after 16 hrs by resazurin dye based fluorescence assay; format: functional; settings: ATCC 25922, 16 h
SMILES,MBC [1],MIC [2],MIC (Staphylococcus aureus [3]),MBC (Staphylococcus aureus [4]),MIC (Escherichia coli [5]),MBC (Escherichia coli [6]),also measured
CO[C@H]1/C=C/O[C@@]2(C)Oc3c(C)c(O)c4c(O)c(c(/C=N/N5CCN(C)CC5)c(O)c4c3C2=O)NC(=O)/C(C)=C\C=C\[C@H](C)[C@H](O)[C@@H](C)[C@@H](O)[C@@H](C)[C@H](OC(C)=O)[C@@H]1C [RIFAMPIN],0.161 µg/mL,0.161 µg/mL,4 ng/mL,0.008 µg/mL,8 µg/mL,8 µg/mL,–
C=CCCCCCC/C=C\C[C@H](O)[C@H](C)N,–,–,–,–,–,–,MIC (Escherichia coli [7]): 196 µM
N=C(N)NCCCCC1NCCc2c1n(O)c1cc(Br)ccc21 (configuration not stated),106 µM,106 µM,53 µM,53 µM,106 µM,106 µM,pIC50 (Plasmodium falciparum): 5.42
C=CCCC#CC#CCCCCCCC[C@H](O)CN,64 µg/mL,85 µM,85 µM,32 µg/mL,170 µM,> 128 µg/mL,–
CCCCC/C=C\C/C=C\CC/C=C/C[C@H](O)[C@H](C)N,–,–,–,–,–,–,MIC (Escherichia coli [7]): 360 µM
C=CCCC#CC#CCCCCCCC[C@@H](CNC(=O)c1ccccc1)OC(=O)c1ccccc1,–,–,–,–,–,–,Activity [2]: inactive; Activity (Staphylococcus aureus [3]): inactive; Activity (Escherichia coli [5]): inactive
CCCCCCCCCCC[C@H](O)[C@H](C)N,–,–,–,–,–,–,MIC [8]: 33 µM; MIC (Staphylococcus aureus [9]): 33 µM; MIC (Escherichia coli [10]): 33 µM
